Assay results taken from ChEMBL document CHEMBL2146441, “2,6-Disubstituted imidazo[2,1-b][1,3,4]thiadiazoles: search for anticancer agents” (2012).

Experiments:
Format in all cases: functional
[1] = tested on: HCT-116; assay: Cytotoxicity against human HCT116 cells assessed as cell growth at 10^-5 M after 48 hrs by SRB assay; settings: HCT-116, 48 h, read-out: Activity
In short: (§1)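 NCI-60 five-dose screen. Cells were grown in RPMI 1640 with 5% FBS and seeded at 5000–40,000 cells/well according to doubling time. They were pre-incubated 24 h at 37 °C in 5% CO₂, and time-zero (Tz) plates were TCA-fixed at drug addition. Five 10-fold dilutions of DMSO stock were applied for 48 h. Read-out was SRB staining, 515 nm absorbance, with percent growth calculated versus Tz and untreated control.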

[2] = tested on: HCT-15; assay: Cytotoxicity against human HCT15 cells assessed as cell growth at 10^-5 M after 48 hrs by SRB assay; settings: HCT-15, 48 h, read-out: Activity; in short: as §1
[3] = tested on: OVCAR-4; assay: Cytotoxicity against human OVCAR4 cells assessed as cell growth at 10^-5 M after 48 hrs by SRB assay; settings: OVCAR-4, 48 h, read-out: Activity
[4] = tested on: ACHN; assay: Cytotoxicity against human ACHN cells assessed as cell growth at 10^-5 M after 48 hrs by SRB assay; settings: read-out: Activity
In short: (§2)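 NCI-60 screen: lines kept in RPMI 1640 with 5% FBS, seeded at 5000–40,000 cells/well by doubling time, preincubated 24 h at 37 °C in 5% CO2. Time-zero plates TCA-fixed at drug addition. DMSO stocks diluted in medium, 48 h exposure. Fixation in cold TCA (final 10% adherent, 16% suspension), 0.4% SRB stain, solubilised in 10 mM Tris base, A515. Percent growth computed against control and time-zero.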

[5] = tested on: SNB-19; assay: Growth inhibition of human SNB19 cells after 48 hrs by SRB assay; settings: SNB-19, 48 h; for CC50: read-out: LC50 (the source's name)
In short: (§3)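 Adherent NCI-60 lines grown in RPMI 1640 with 5% FBS, seeded at 5000–40,000 cells/well, and preincubated 24 h at 37 °C, 5% CO2. Compound, stocked in DMSO, given either once at 10^-5 M or at five 10-fold dilutions for 48 h. Cells fixed with cold TCA (final 10%), stained with 0.4% SRB, and read at 515 nm. GI50 taken as 50% reduction in net protein increase versus time-zero and control plates.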

[6] = tested on: SNB-75; assay: Growth inhibition of human SNB75 cells after 48 hrs by SRB assay; settings: SNB-75, 48 h; in short: as §3
[7] = tested on: NCI-H23; assay: Growth inhibition of human NCI-H23 cells after 48 hrs by SRB assay; settings: NCI-H23, 48 h; in short: as §3
[8] = tested on: SK-MEL-5; assay: Growth inhibition of human SK-MEL-5 cells after 48 hrs by SRB assay; settings: SK-MEL-5, 48 h, read-out: LC50 (the source's name); in short: as §3
[9] = tested on: NCI-H226; assay: Cytotoxicity against human NCI-H226 cells assessed as cell growth at 10^-7 M after 48 hrs by SRB assay; settings: NCI-H226, 48 h, read-out: Activity
[10] = tested on: UACC-257; assay: Cytotoxicity against human UACC257 cells assessed as cell growth at 10^-7 M after 48 hrs by SRB assay; settings: UACC-257, 48 h, read-out: Activity
[11] = tested on: A549; assay: Cytotoxicity against human A549 cells assessed as cell growth at 10^-4 M after 48 hrs by SRB assay; settings: A549, 48 h, read-out: Activity
[12] = tested on: OVCAR-4; assay: Cytotoxicity against human OVCAR4 cells assessed as cell growth at 10^-4 M after 48 hrs by SRB assay; settings: OVCAR-4, 48 h, read-out: Activity
[13] = Cytotoxicity against human NCI-ADR-RES cells assessed as cell growth at 10^-4 M after 48 hrs by SRB assay; settings: read-out: Activity
[14] = tested on: RXF 393; assay: Cytotoxicity against human RXF393 cells assessed as cell growth at 10^-4 M after 48 hrs by SRB assay; settings: RXF 393, 48 h, read-out: Activity
[15] = tested on: NCI-H23; assay: Growth inhibition of human NCI-H23 cells at 10^-8 M after 48 hrs by SRB assay; design: scale not given: the % may be the effect or the level left
[16] = tested on: NCI-H23; assay: Growth inhibition of human NCI-H23 cells at 10^-7 M after 48 hrs by SRB assay; design: scale not given: the % may be the effect or the level left
[17] = tested on: NCI-H23; assay: Growth inhibition of human NCI-H23 cells at 10^-6 M after 48 hrs by SRB assay; design: scale not given: the % may be the effect or the level left
[18] = tested on: NCI-H23; assay: Growth inhibition of human NCI-H23 cells at 10^-5 M after 48 hrs by SRB assay; design: scale not given: the % may be the effect or the level left
[19] = tested on: NCI-H23; assay: Growth inhibition of human NCI-H23 cells at 10^-4 M after 48 hrs by SRB assay; design: scale not given: the % may be the effect or the level left
[20] = tested on: SK-MEL-5; assay: Growth inhibition of human SK-MEL-5 cells at 10^-7 M after 48 hrs by SRB assay; design: scale not given: the % may be the effect or the level left
[21] = tested on: SK-MEL-5; assay: Growth inhibition of human SK-MEL-5 cells at 10^-6 M after 48 hrs by SRB assay; design: scale not given: the % may be the effect or the level left
[22] = tested on: SK-MEL-5; assay: Growth inhibition of human SK-MEL-5 cells at 10^-5 M after 48 hrs by SRB assay; design: scale not given: the % may be the effect or the level left
[23] = tested on: OVCAR-4; assay: Cytotoxicity against human OVCAR4 cells assessed as cell growth at 10^-7 M after 48 hrs by SRB assay; settings: OVCAR-4, 48 h, read-out: Activity
[24] = tested on: MDA-MB-231; assay: Cytotoxicity against human MDA-MB-231 cells assessed as cell growth at 10^-7 M after 48 hrs by SRB assay; settings: MDA-MB-231, 48 h, read-out: Activity
[25] = tested on: BT-549; assay: Cytotoxicity against human BT549 cells assessed as cell growth at 10^-7 M after 48 hrs by SRB assay; settings: BT-549, 48 h, read-out: Activity; in short: as §2
[26] = tested on: SK-OV-3; assay: Cytotoxicity against human SKOV3 cells assessed as cell growth at 10^-8 M after 48 hrs by SRB assay; settings: SK-OV-3, 48 h, read-out: Activity
[27] = tested on: SK-MEL-5; assay: Growth inhibition of human SK-MEL-5 cells at 10^-4 M after 48 hrs by SRB assay; design: scale not given: the % may be the effect or the level left
[28] = tested on: SK-MEL-5; assay: Growth inhibition of human SK-MEL-5 cells at 10^-8 M after 48 hrs by SRB assay; design: scale not given: the % may be the effect or the level left
[29] = Cytotoxicity against human Hs 578T cells assessed as cell growth at 10^-8 M after 48 hrs by SRB assay; settings: read-out: Activity; in short: as §1
[30] = tested on: OVCAR-3; assay: Growth inhibition of human OVCAR3 cells after 48 hrs by SRB assay; settings: OVCAR-3, 48 h; in short: as §3
[31] = tested on: HCT-116; assay: Growth inhibition of human HCT116 cells after 48 hrs by SRB assay; settings: HCT-116, 48 h; in short: as §3
[32] = tested on: UO-31; assay: Cytotoxicity against human UO31 cells assessed as cell growth at 10^-5 M after 48 hrs by SRB assay; settings: UO-31, 48 h, read-out: Activity
[33] = tested on: HOP-92; assay: Cytotoxicity against human HOP92 cells assessed as cell growth at 10^-6 M after 48 hrs by SRB assay; settings: HOP-92, 48 h, read-out: Activity
[34] = read-out: LC50 (the source's name)

COc1ccc(-c2nn3cc(-c4cccc(N)c4)nc3s2)cc1
growth at 10 µM [1]: 16% | growth at 10 µM [2]: 36% | growth at 10 µM [3]: 7% | growth at 10 µM [4]: 27% | GI50 [5]: 12.4 µM | TGI [5]: > 100 µM | CC50 [5]: > 100 µM | GI50 [6]: 1.07 µM | TGI [6]: 4.87 µM | CC50 [6, 34]: > 100 µM | GI50 [7]: 4.9 µM | TGI [7]: > 100 µM | CC50 [7, 34]: > 100 µM | CC50 [8]: 3.32 µM | growth at 0.1 µM [9]: 80% | growth at 0.1 µM [10]: 109% | growth at 100 µM [11]: -46% | growth at 100 µM [12]: -34% | growth at 100 µM [13]: -11% | growth at 100 µM [14]: -90% | Activity [15]: 92% | Activity [16]: 89% | Activity [17]: 84% | Activity [18]: 35% | Activity [19]: 2% | Activity [20]: 91% | Activity [21]: 75% | Activity [22]: 1% | growth at 0.1 µM [23]: 92% | growth at 0.1 µM [24]: 81% | growth at 0.1 µM [25]: 98% | growth at 0.01 µM [26]: 97% | Activity [27]: -96% | Activity [28]: 91% | growth at 0.01 µM [29]: 90% | GI50 [30]: 3.4 µM | LC50 (concentration causing 50% net cell kill) [30]: 55.2 µM | TGI [30]: 15.9 µM | GI50 [31]: 3.51 µM | LC50 (50% lethal concentration) [31]: 41.4 µM | TGI [31]: 14.2 µM

COc1ccc(-c2nn3cc(-c4ccc(O)cc4O)nc3s2)cc1
growth at 10 µM [1]: -62% | growth at 10 µM [2]: 32% | growth at 10 µM [3]: -60% | growth at 10 µM [4]: 9% | growth at 10 µM [32]: -46% | GI50 [5]: 3.57 µM | TGI [5]: > 100 µM | CC50 [5]: > 100 µM | GI50 [6]: 0.331 µM | TGI [6]: 2.17 µM | growth at 0.1 µM [9]: 88% | growth at 0.1 µM [10]: 92% | growth at 100 µM [12]: -22% | growth at 100 µM [14]: -63% | growth at 0.1 µM [23]: 88% | growth at 0.1 µM [24]: 99% | growth at 0.1 µM [25]: 94% | growth at 0.01 µM [26]: 102% | growth at 0.01 µM [29]: 95% | growth at 1 µM [33]: 25% | GI50 [30]: 2.54 µM | LC50 (concentration causing 50% net cell kill) [30]: > 100 µM | TGI [30]: 8.48 µM | GI50 [31]: 1.76 µM | LC50 (50% lethal concentration) [31]: 8.25 µM | TGI [31]: 3.81 µM
